Experimental data gathered from unrelated publications.
Protocols differ between the studies behind these lines.
Target: MAP kinase-interacting serine/threonine-protein kinase 2 (MKNK2, Homo sapiens, UniProt Q9HBH9)

SMILES | assay | setting | quantity | result
CSc1cccnc1N1CCN(Cc2nc3ccccc3[nH]2)CC1 | cell-free assay, competition with immobilised ligand | 1 µM | remaining binding | 75%
O=C1NC(=O)c2cc(Nc3ccc(F)cc3)c(Nc3ccc(F)cc3)cc21 | cell-free assay | 0.5 µM | remaining signal | 101%
CC(=O)C1=C(O)C=C2Oc3c(C(N)=O)c(O)cc(O)c3[C@]2(C)C1=O | enzyme activity, inhibitor, radiometric | 10 µM | activity vs control | 0%
CCN(CC)c1ccc(C2=NNC(=O)CC2C)cc1[N+](=O)[O-] (centres unmarked) | enzyme activity, inhibitor | 10 µM | remaining activity | 25%
Cc1ccc(Nc2nccc(N(C)c3ccc4c(C)n(C)nc4c3)n2)cc1S(N)(=O)=O | enzyme activity, inhibitor | 0.3 µM | inhibition | 3%
CC/C(=N\NC(=O)NCc1cccc(O)c1)c1ccc(O)c(C)c1O | enzyme activity, inhibitor | 0.1 µM | inhibition | -2.9%
Cn1c(=O)n(-c2ccc(C(C)(C)C#N)cc2)c2c3cc(-c4cnc5ccccc5c4)ccc3ncc21 | enzyme activity, inhibitor | 10 µM | remaining activity | 94%
CC(C)(C)c1nc(-c2cccc(NS(=O)(=O)c3c(F)cccc3F)c2F)c(-c2ccnc(N)n2)s1 | enzyme activity, inhibitor, radiometric | 1 µM | remaining activity | 63%
C=CC(=O)Nc1cc(Nc2nccc(Nc3cc(Cl)c(F)cc3C(C)(C)O)n2)c(OC)cc1N1CC[C@@H](N(C)C)C1 | enzyme activity, inhibitor | 1 µM | inhibition | 67%
CNC(=O)c1cc(Oc2ccc(NC(=O)Nc3ccc(Cl)c(C(F)(F)F)c3)cc2)ccn1 | enzyme activity, inhibitor | 0.3 µM | inhibition | 61%
Clc1ccc(Nc2nnc(Cc3ccncc3)c3ccccc23)cc1 | cell-free assay | 0.5 µM | remaining signal | 101%
Cc1ccc(NC(=O)c2ccc(C)c(C(F)(F)F)c2)cc1C#Cc1nn(C2CCC(O)CC2)c2ncnc(N)c12 (centres unmarked) | cell-free assay | 10 µM | remaining signal | 96%
Cc1ccc(C(=O)Nc2ccc(CN3CCN(C)CC3)c(C(F)(F)F)c2)cc1C#Cc1cnc2cccnn12 | enzyme activity, inhibitor | 23.5 nM | remaining activity | 33%
Nc1nc(Nc2ccccc2)sc1C(=O)c1c(F)cccc1F | enzyme activity, inhibitor | 10 µM | remaining activity | 99%
O=C(Nc1cnn(-c2csc(C(=O)NC3COC3)c2)c1)Nc1c(F)cccc1Cl | enzyme activity, inhibitor | 5 µM | remaining activity | 90.8%
FC(F)(F)Oc1cccc(-c2cnc3ccc(-c4ccncc4)nn23)c1 | enzyme activity, inhibitor, radiometric | 5 µM | activity vs control | 81%

SMILES | assay | setting | quantity | result
CC(C)(O)[C@H]1CC[C@H](Nc2ccc3ncc(-c4cccc(C(F)(F)F)c4)n3n2)CC1 | enzyme activity, inhibitor | 1 µM | remaining activity | 66.5%
COc1cc(/C=C/C(=O)CC(=O)/C=C/c2ccc(O)c(OC)c2)ccc1O | enzyme activity, inhibitor | 1 µM | activity vs control | 129%
NS(=O)(=O)c1cc(NC(=O)C2(c3ccccc3Cl)CC2)ccc1Oc1cccc(Cl)c1 | cell-free assay, competition with immobilised ligand | 1 µM | remaining binding | 100%
CCCOc1ccc(OC)c(F)c1C(=O)c1ccc(C(=O)N[C@@H]2CNC[C@H]2NC(=O)c2ccc3[nH]ncc3c2)cc1 | enzyme activity, inhibitor | 10 µM | remaining activity | 67%
CC(=O)C1=C(C)N(c2cccc(C(F)(F)F)c2)C(=O)N[C@@H]1c1ccc(C#N)nc1 | cell-free assay, competition with immobilised ligand | 1 µM | remaining binding | 84.8%
COc1cc(Nc2cnc(C#N)c(O[C@H](C)CN(C)C)n2)ncc1-c1cnn(C)c1 | enzyme activity, inhibitor, radiometric | 10 µM | remaining activity | 112%
C[C@@H]1CN(c2cc(-c3nn(C)c4ccc(OC5(C)CC5)cc34)ncn2)C[C@H](C)O1 | cell-free assay, competition with immobilised ligand | 1 µM | remaining binding | 67%
Cc1cnc(NC2CCOCC2)nc1-n1cnc(C(=O)NC(CN)c2cc(F)cc(Cl)c2)c1 (centres unmarked) | enzyme activity, inhibitor, radiometric | 1 µM | remaining activity | 25%
CO[C@@H](C)c1c(Nc2ccc([C@@H](N(C)C(=O)C3CCS(=O)(=O)CC3)C(F)(F)F)cc2)cnc2cc(Cl)nn12 | cell-free assay, competition with immobilised ligand | 1 µM | remaining binding | 85%
CCN(CC)CCNC(=O)c1c(C)[nH]c(/C=C2\C(=O)Nc3ccc(F)cc32)c1C | enzyme activity, inhibitor | 10 µM | inhibition | 6%
CN([C@@H]1CCc2c(CC(=O)O)c3ccccc3n2C1)S(=O)(=O)c1ccc(F)cc1 | cell-free assay, competition with immobilised ligand | 1 µM | remaining binding | 100%
O=C(CSc1nc2nccnc2c(=O)n1CCc1ccccc1)Nc1nccs1 | enzyme activity, inhibitor | 10 µM | inhibition | -11%
Cn1nc(C(=O)NCc2ccc(C(=O)O)cc2)cc1-c1ccc2[nH]ccc2c1 | cell-free assay, competition with immobilised ligand | 0.1 µM | remaining binding | 96%
COc1cc2c(N3CCN(C(=O)Nc4ccc(OC(C)C)cc4)CC3)ncnc2cc1OCCCN1CCCCC1 | cell-free assay | 0.5 µM | remaining signal | 99%
CCC(=O)N[C@H]1CC[C@@H](C(=O)N(C)c2ccc(-c3nc4ccccc4o3)cc2)C1 | cell-free assay, competition with immobilised ligand | 1 µM | remaining binding | 100%
Nc1nc(Nc2ccc(S(N)(=O)=O)cc2)nn1C(=O)c1c(F)cccc1F | cell-free assay | 0.5 µM | remaining signal | 95.9%
